Measured values published in the RNAGym collection of RNA variant scans (doi:10.1126/science.aae0568).
Fewer inactive variants are shown than the library holds.

B1: tRNA (parent)
chain: GUUCCGUUGGCGUAAUGGUAACGCGUCUCCCUCCUAAGGAGAAGACUGCGGGUUCGAGUCCCGUACGGAACG

Variants of: B1
Test: yeast fitness relative to wild type (ratio to wild type); higher = fitter; tRNA-Arg(CCU), competitive growth, 37 C, YPD
How it was run: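 For this measurement, the tRNA-Arg(CCU) gene was varied by chemical synthesis at a 3% per-site mutation rate across 69 sites, and each variant was placed at the native genomic locus in Saccharomyces cerevisiae. The pooled strains went through a 24-hour competition in YPD at 37°C in six parallel replicates, with amplicons from start and end populations read by 100-nucleotide paired-end sequencing. Darwinian fitness relative to wild type followed from the change in each genotype's frequency. Genotypes needed ≥ 100 starting reads, and estimates < 0.5 were set to 0.5.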

Yeast fitness, 0.763:
U8A A43U

Yeast fitness, 0.634:
U8A C22U

Yeast fitness, 0.582:
U8A C66G

Yeast fitness, 0.855:
U8A A65G

Yeast fitness, 0.666:
U8A C46A U54C

Yeast fitness, 0.558:
U8A C27A U47C

Yeast fitness, 0.631:
U8A C22U A36U C49G A69C
U8A C31U

Yeast fitness, 0.693:
U8A G17A C24U A69C

Yeast fitness, 0.584:
U8A C24A U28A G58A

Yeast fitness, 0.55:
U8A G23A C30G A65U

Yeast fitness, 0.555:
U8A G39C

Yeast fitness, 0.692:
U8A C29U
U8A A45C

Yeast fitness, 0.697:
U8A G12A A21G C62U

Yeast fitness, 0.505:
U8A G18C A36U C66U

Yeast fitness, 0.551:
U8A C60U
U8A G9A U19G C24G

Yeast fitness, 0.585:
U8A C11A C66U

Yeast fitness, 0.53:
U8A G12A C62A

Yeast fitness, 0.837:
U8A A65C

Yeast fitness, 0.57:
U8A C29G A65G C66G

Yeast fitness, 0.545:
U8A C22U C49U A69C A70C

Yeast fitness, 0.539:
U8A G23C G56A

Yeast fitness, 0.622:
U8A C11U A70C

Yeast fitness, 0.69:
U8A G38A G48C G67A

Yeast fitness, 0.779:
U8A C49U

Yeast fitness, 0.834:
U8A C24U

Yeast fitness, 0.718:
U8A C61U
U8A C34A A45C A65C

Yeast fitness, 0.608:
U8A C22G G25A C27A C33U C49G A65C

Yeast fitness, 0.576:
U8A C29G C62G

Yeast fitness, 0.647:
U8A G38C

Yeast fitness, 0.532:
U8A A43U A70G

Yeast fitness, 0.605:
U8A G39C A43G

Yeast fitness, 0.554:
U8A C27U A40G C49U C55G

Yeast fitness, 0.708:
U8A A65U

Yeast fitness, 0.701:
U8A G9C A57C

Yeast fitness, 0.526:
U8A C29U G51C C55U

Yeast fitness, 0.502:
U8A C33U A65U

Yeast fitness, ≤ 0.5:
U8A C34U C61A
U8A G25C C31G
U8A C29G C60U G67A A69U
U8A G23C
U8A C11U A21C A69C
U8A G18C C24A C27U U32C U54G C55U
U8A C24A C30U G48C
U8A C24U U28C A40C
U8A G10A U13C A14U C27G U47C C62A
U8A A43C A65U
U8A G18C C24A U26A U32C
U8A G18A C30G U32A U35G G67A
U8A C27U A40G C55U A57U
U8A C24U A40U A42G A45U
U8A C27U A42G C62G G68A
U8A G18A C30A U32A U35G C55U G67A
U8A G9A C24G A69G
U8A G18C C66U
U8A G18A C27U C31A
U8A C11A C24A C29A C34U C61G
U8A C27G A42U
U8A G25A C33G A42G G50A
U8A C61U G63C A65G
U8A G18C C27U C46A G50A C62U
U8A C33U C66A
U8A C27A C49U A69U
U8A G23A U32G C60U U64G A69C
U8A G10C C34U C61U U64G
U8A C34U A36G A45U U64A
U8A C29A U47C
U8A G18C G25C C60U U64A
U8A G23C G56U A65U
U8A C29G A40G A70G
U8A G10A G67C A69U
U8A C29U G51C A57G
U8A G12C G17A C29U G38A G44C G50A
U8A C11U G25A C33A A40U C61A C62U
U8A C29A G39A
U8A G9A A21C
U8A C22U A36G A40C U47A
U8A C22U C34G A36U A57G A65C
U8A G18C
U8A C11U A43U C61A A65U
U8A C29G U32C
U8A G18A C30A U32A U35G G56A C60A C62G C66A
U8A C30G C61A
U8A C33U A65G
U8A G10A G38C
U8A G23A C30U U35C
U8A G12A A45C
U8A C55G
U8A C55U
U8A C24A G52C
U8A G18A G52A U59A G67C
U8A G38A U54A
U8A G18A G25A C33U G51A G56A C66U
U8A C24A U28C
U8A A45G A65U
U8A G18C G25C C60U C61A
U8A C24G U26A G50A
U8A G18C U19C A20C A36G U64A G67C
U8A C31U G58A C61G C66U
U8A G18C C27U G51C C55A C62U A65U G68A A69U
U8A C11U A20G G25C G39C
U8A C33A A40G
U8A C33A A40C
U8A C34U A65U
U8A C11U A21C G56C G68C
U8A G18A U47G U54A
U8A C31G A65U
U8A G9C A15G U54A
U8A G25A G48C C62A
U8A C22G G25A C27A C33U A57C G68C
U8A C31U U59A
U8A G9A C24U U53C C60G
U8A C22U U35C
U8A G12A C33U A37G C62A
U8A C22G U35C A70G
U8A C24U A40U A42C A65C A69C
U8A G17A U26C C29G U35A A42G A69U
U8A G10C G12C C34G G67U
U8A G39C A65G
U8A C30U G58C
U8A C11U G25A C33A A40U A69U
U8A C11U C46U G68A
U8A C30U A40U G52C
U8A G18C G25C A45U C49G
U8A C11U G25C G39C C55U
U8A C22U U59A
U8A C30U A42G A57C
U8A G17A U32A A43G
U8A G10C C27A G48A
U8A C33U A36U A70G
U8A G23A A36G
U8A G12A A20C
U8A G12C G17A C33U A40G G41C
U8A C22G A43U G52A U54C G56U U64C
U8A G10C G12C C34G C61G
U8A C29U C62U A70U
U8A C31A C61U
U8A C60G G67A
U8A C30U C46A U54A A57G
U8A G18A C30G A40C U47C
U8A C11A C24U A40U
U8A A43U C49U C55A
U8A C27U A42G
U8A C33U
U8A C29U C30G
U8A G18A A69C
U8A C30G C46A G63A G67A

Yeast fitness, 0.775:
U8A C66U

Yeast fitness, 0.528:
U8A C61A G67A

Yeast fitness, 0.583:
U8A C11G G56A

Yeast fitness, 0.674:
U8A C11A

Yeast fitness, 0.65:
U8A G12A A14C G67U

Yeast fitness, 0.625:
U8A C27A

Yeast fitness, 0.527:
U8A G18A C30A U32A U35G G67A

Yeast fitness, 0.546:
U8A C30G C62U G67C

Yeast fitness, 0.642:
U8A C22G G25A C27A C33U C49G

Yeast fitness, 0.657:
U8A C46A

Yeast fitness, 0.531:
U8A C24A U28C G68U

Yeast fitness, 0.604:
U8A C30A

Yeast fitness, 0.619:
U8A C34U A43U U59C

Yeast fitness, 0.857:
U8A C11G A65G

Yeast fitness, 0.818:
U8A A45U

Yeast fitness, 0.536:
U8A C29U G51C G67A

Yeast fitness, 0.776:
U8A A70C
